Assay results pooled from the literature.
Lines come from different studies, so protocols differ.
Target: Serine/threonine-protein kinase PknB (pknB, Mycobacterium tuberculosis, UniProt P9WI81)

C[C@@H]1CN(c2cc(-c3n[nH]c4ccc(OC5(C)CC5)cc34)ncn2)C[C@H](C)O1 — remaining binding (cell-free assay, competition with immobilised ligand; 0.1 µM): 95%
Nc1ncc(-c2nc(N3CCOCC3)nc(N3CCOCC3)n2)c(C(F)F)n1 — remaining signal (cell-free assay; 10 µM): 66%
CC1CCCN1c1nccc(-c2cnn3ncccc23)n1 (centres unmarked) — remaining binding (binding; 1 µM): 100%
Nc1ncnc2occ(-c3ccc(NC(=O)Nc4cc(C(F)(F)F)ccc4F)cc3)c12 — remaining signal (cell-free assay; 20 µM): 66%
CN(C)c1nccc(-c2cnn3ncccc23)n1 — remaining binding (binding; 1 µM): 76%
COc1cc(Nc2ncc(F)c(Nc3ccc4c(n3)NC(=O)C(C)(C)O4)n2)cc(OC)c1OC — inhibition (binding, competition with immobilised ligand; 10 µM): 46%
C[C@H](c1ccnc(Nc2nc3ccc(-c4cc(N(C)C)ncn4)cc3[nH]2)c1)N1CCN(C(=O)CC(F)(F)F)CC1 — remaining binding (cell-free assay, competition with immobilised ligand; 0.1 µM): 91%
Cc1ccc(C(=O)Nc2ccc(CN3CCN(C)CC3)c(C(F)(F)F)c2)cc1C#Cc1cnc2cccnn12 — remaining signal (cell-free assay; 23.5 nM): 98%
